Calls of active or inactive are those of the source. The rule behind the calls is not given here.
Tests used:
Leishmania amazonensis [1] = assay: Leishmanicidal activity against Leishmania amazonensis MHOM/BR/87/BA125 after 48 hrs; assay type: functional, organism-based; details: MHOM/BR/87/BA125, 48 h
Procedure, shortened: (§1)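 Log-phase promastigotes at 10⁵ per well in medium with 10% heat-inactivated FCS, 2 mM L-glutamine, gentamicin and 2% human urine were grown with compound at 26 °C for 48 h. Parasites were counted by automatic cell counter, with inhibition expressed as % of DMSO-treated control. Triplicates, with experiments repeated at least twice.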

Leishmania amazonensis [2] = assay: Leishmanicidal activity against Leishmania amazonensis MHOM/BR/87/BA125 after 48 hrs relative to control; assay type: functional; parameters: concentration or dose not given beside the values; procedure, shortened: as §1
[3] = Cytotoxicity against mouse J774 cells after 48 hrs by MTT assay; assay type: cell-based; details: read-out: LC50
Procedure, shortened: (§2)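 J774 murine macrophages in DMEM with 2 mM L-glutamine, 10 mM HEPES, 10% FCS and gentamicin were seeded at 1.5 × 10⁵ cells/well and attached for 24 h at 37 °C. Cells were exposed to 1, 10 or 100 µM for 48 h, then given MTT for 1 h at 37 °C in the dark. Formazan was dissolved in DMSO and read at 540 nm. Triplicates with growth controls.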

Leishmania braziliensis [4] = assay: Leishmanicidal activity against Leishmania braziliensis MHOM/BR/01/BA788 after 48 hrs; assay type: functional, organism-based; details: MHOM/BR/01/BA788, 48 h; procedure, shortened: as §1
Leishmania braziliensis [5] = assay: Leishmanicidal activity against Leishmania braziliensis MHOM/BR/01/BA788 after 48 hrs relative to control; assay type: functional; parameters: concentration or dose not given beside the values; procedure, shortened: as §1
J774 = assay: Cytotoxicity against mouse J774 cells at 100 uM after 48 hrs by MTT assay; assay type: cell-based; details: j774, 48 h; procedure, shortened: as §2
Leishmania amazonensis [6] = assay: Antiamastigote activity against Leishmania amazonensis MHOM/BR/87/BA125 infected in BALB/c mouse peritoneal macrophages assessed as inhibition of infection index after 48 hrs by Giemsa staining; assay type: functional, organism-based
Procedure, shortened: (§3)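 Thioglycollate-elicited BALB/c peritoneal macrophages, 4 × 10⁵ per well on coverslips in DMEM with 10% FBS, adhered overnight and were infected with L. amazonensis promastigotes at 37 °C for 4 h. Free parasites were removed, then compounds were added (1, 10, 100 µM; DMSO ≤0.01%) for 48 h at 37 °C, 5% CO2. Infection index = % infected × mean amastigotes per macrophage.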

Leishmania amazonensis [7] = assay: Antiamastigote activity against Leishmania amazonensis MHOM/BR/87/BA125 infected in BALB/c assessed as decrease of lesion size in ear at 30 mg/kg, po qd for 28 days measured up to 30 days; assay type: functional
Procedure, shortened: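 Female BALB/c mice, 6-8 weeks old, inoculated in right ear dermis with 10⁵ stationary-phase L. amazonensis promastigotes in sterile saline. From the second week post-infection, groups of 5 were dosed orally once daily for 28 days at 30 mg/kg/day in water; vehicle control received water orally. Lesion size was taken as infected minus contralateral ear thickness, measured twice weekly by digital caliper.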

Leishmania amazonensis [8] = assay: Antiamastigote activity against Leishmania amazonensis MHOM/BR/87/BA125 infected in BALB/c assessed as decrease of parasite load in draining lymph nodes at 30 mg/kg, po qd for 28 days measured up to 30 days; assay type: functional, organism-based
Procedure, shortened: (§4)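 BALB/c mice (n = 5 per group) infected in the ear dermis with 10⁵ L. amazonensis promastigotes, then dosed orally with 30 mg/kg/day in water for 28 days. After treatment, infected ears and draining lymph nodes were excised, homogenized and serially diluted in Schneider medium with 10% FCS for a limiting dilution assay. Groups were compared to control by one-way ANOVA with Dunnett's test.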

Leishmania amazonensis [9] = assay: Antiamastigote activity against Leishmania amazonensis MHOM/BR/87/BA125 infected in BALB/c assessed as decrease of parasite load in ear at 30 mg/kg, po qd for 28 days measured up to 30 days; assay type: functional, organism-based; procedure, shortened: as §4
Leishmania amazonensis [10] = assay: Antiamastigote activity against Leishmania amazonensis MHOM/BR/87/BA125 infected in BALB/c mouse peritoneal macrophages assessed as decrease of percentage of infected macrophages at 1 to 100 uM after 48 hrs by Giemsa staining; assay type: functional, organism-based; procedure, shortened: as §3
Leishmania amazonensis [11] = assay: Antiamastigote activity against Leishmania amazonensis MHOM/BR/87/BA125 infected in BALB/c mouse peritoneal macrophages assessed as decrease of number of intracellular parasites per macrophage at 1 to 100 uM after 48 hrs by Giemsa staining; assay type: functional, organism-based; procedure, shortened: as §3
Leishmania amazonensis [12] = assay: Antiamastigote activity against Leishmania amazonensis MHOM/BR/87/BA125 infected in BALB/c mouse peritoneal macrophages assessed as decrease of percentage of infected macrophages at 100 uM after 48 hrs by Giemsa staining; assay type: functional; details: MHOM/BR/87/BA125, 48 h; procedure, shortened: as §3
Leishmania amazonensis [13] = assay: Antiamastigote activity against Leishmania amazonensis MHOM/BR/87/BA125 infected in BALB/c mouse peritoneal macrophages assessed as decrease of percentage of infected macrophages at 10 to 100 uM after 48 hrs by Giemsa staining; assay type: functional, organism-based; procedure, shortened: as §3
Leishmania amazonensis [14] = assay: Antiamastigote activity against Leishmania amazonensis MHOM/BR/87/BA125 infected in BALB/c mouse peritoneal macrophages assessed as decrease of percentage of infected macrophages at 1 uM after 48 hrs by Giemsa staining; assay type: functional, organism-based; procedure, shortened: as §3
Leishmania amazonensis [15] = assay: Antiamastigote activity against Leishmania amazonensis MHOM/BR/87/BA125 infected in BALB/c mouse peritoneal macrophages assessed as inhibition of infection index at 100 uM after 48 hrs by Giemsa staining; assay type: functional; details: MHOM/BR/87/BA125, 48 h; procedure, shortened: as §3

SMILES | IC50 (Leishmania amazonensis [1]) | Efficacy (Leishmania amazonensis [2]) | CC50 at 48 h [3] | IC50 (Leishmania braziliensis [4]) | Efficacy (Leishmania braziliensis [5]) | Activity (J774) | inhibition (Leishmania amazonensis [6]) | Activity (Leishmania amazonensis [7]) | Activity (Leishmania amazonensis [8]) | Activity (Leishmania amazonensis [9]) | Activity (Leishmania amazonensis [10]) | Activity (Leishmania amazonensis [11]) | inhibition at 100 µM (Leishmania amazonensis [12]) | Activity (Leishmania amazonensis [13]) | Activity (Leishmania amazonensis [14]) | inhibition at 100 µM (Leishmania amazonensis [15])
CC(C)COP(=O)(N/N=C/c1ccccn1)OCC(C)C | 98.3 µM | 40.7% | > 100 µM | > 100 µM | inactive |  |  |  |  |  |  |  |  |  |  | 
N=C(N)c1ccc(OCCCCCOc2ccc(C(=N)N)cc2)cc1 [PENTAMIDINE] | 1.8 µM | 93.8% | > 100 µM | 0.06 µM | 95.7% | 28.8% |  |  |  |  |  |  |  |  |  | 
CC(C)OP(=O)(N/N=C/c1cccnc1)OC(C)C | > 100 µM | inactive | > 100 µM | 0.4 µM | 75.9% |  |  |  |  |  |  |  |  |  |  | 
CCCCOP(=O)(N/N=C/c1ccccn1)OCCCC (mixture of isomers) | 6.2 µM | 69.5% | > 100 µM | 0.06 µM | 76.3% |  |  |  |  |  |  |  |  |  |  | 
CCC(C)OP(=O)(N/N=C/c1c(Cl)cncc1Cl)OC(C)CC (stereo not given) | 26 µM | 92.4% | > 100 µM | 0.03 µM | 74.1% | 20.5% |  |  |  |  |  |  |  |  |  | 
CCOP(=O)(N/N=C/c1cccnc1)OCC | > 100 µM | inactive | > 100 µM | > 100 µM | inactive |  |  |  |  |  |  |  |  |  |  | 
CC(C)OP(=O)(N/N=C/c1ccccn1)OC(C)C | > 100 µM | inactive | > 100 µM | 0.7 µM | 56.3% |  |  |  |  |  |  |  |  |  |  | 
CCC(C)OP(=O)(N/N=C/c1cccnc1Br)OC(C)CC (stereo not given) | < 0.001 µM | 95.3% | > 100 µM | 5.2 µM | 80.1% |  | Dose-dependent effect | 0.0804 mm | Active | Active | Active | Active | 82.2% | Active | inactive | 97.9%
CCC(C)OP(=O)(N/N=C/c1cncc(Br)c1)OC(C)CC (stereo not given) | 26.3 µM | 93.8% | > 100 µM | 3.6 µM | 92.2% |  | Dose-dependent effect | 0.0527 mm | Active | inactive | Active | Active | 99.3% | Active | inactive | 99.9%
CC(C)COP(=O)(N/N=C/c1ccncc1)OCC(C)C | > 100 µM | inactive | > 100 µM | 0.06 µM | 84.2% |  |  |  |  |  |  |  |  |  |  | 
CC(C)OP(=O)(N/N=C/c1ccncc1)OC(C)C | > 100 µM | inactive | > 100 µM | > 100 µM | inactive |  |  |  |  |  |  |  |  |  |  | 
CCOP(=O)(N/N=C/c1ccccn1)OCC (mixture of isomers) | > 100 µM | inactive | > 100 µM | 7.5 µM | 62.1% |  |  |  |  |  |  |  |  |  |  | 
CCCCOP(=O)(N/N=C/c1cccnc1)OCCCC | 53.3 µM | 85.6% | > 100 µM | 5.4 µM | 87.9% |  |  |  |  |  |  |  |  |  |  | 
CCCCCCCCCCCCCCCCOP(=O)([O-])OCC[N+](C)(C)C [MILTEFOSINE] | 3.4 µM | 96.3% | > 100 µM | 0.7 µM | 84.5% |  |  |  | Active | Active |  |  |  |  |  | 100%
CCOP(=O)(N/N=C/c1ccncc1)OCC | > 100 µM | inactive | > 100 µM | > 100 µM | inactive |  |  |  |  |  |  |  |  |  |  | 
CCCCOP(=O)(N/N=C/c1ccncc1)OCCCC | 99.3 µM | 45.5% | > 100 µM | 5.1 µM | 77.2% |  |  |  |  |  |  |  |  |  |  | 
CC(C)COP(=O)(N/N=C/c1cccnc1)OCC(C)C | 83.3 µM | 52.8% | > 100 µM | 40.7 µM | 81.6% |  |  |  |  |  |  |  |  |  |  | 

From ChEMBL document CHEMBL3612006, “Novel dialkylphosphorylhydrazones: Synthesis, leishmanicidal evaluation and theoretical investigation of the proposed mechanism of action” (Eur J Med Chem, 2015)
